# Experiments:
# Mus musculus [1] = test: In vivo antifungal activity against murine candidosis model after peroral administration with 0.25 mg/kg at various time intervals. (percent protection for 100% mortality with fluconazole-treated group.); format: functional; details: route oral
# In short: (§1)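 Groups of 10 male mice were infected iv with 0.2 mL of C. albicans at 2 to 8×10^7 cfu/mL. Drug was given orally as a suspension in 1% Tween + 0.2% carboxymethylcellulose at 1, 4 and 24 h post-infection; controls got vehicle only. Survival was scored on days 3, 5, 7 and 9. Read-out was % survival on the day all untreated controls died, or on the day all mice given fluconazole at the same dose died.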
# Mus musculus [2] = test: In vivo antifungal activity against murine candidosis model after peroral administration with 0.25 mg/kg at various time intervals. (percent protection for 100% mortality with untreated group); format: functional; details: route oral; in short: as §1
# [3] = In vitro antifungal activity against 6 filamentous fungi; format: functional
# In short: (§2)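 Agar dilution on Kimmig's agar with 0.5% glycerol, using ATCC strains or clinical isolates. Drug stocks were 800 μg/mL in 50% ethanol, tested as 2-fold dilutions from 80 to 0.03 μg/mL. Inocula were 10⁵ cfu/mL. […] Geometric means took >80 as 160 and ≤0.03 as 0.03.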
# [4] = In vitro for antifungal activity against 10 yeasts; format: functional; in short: as §2
# Mus musculus [5] = test: In vivo antifungal activity against murine candidosis model after peroral administration with 2.5 mg/kg at various time intervals. (percent protection for 100% mortality with untreated group); format: functional; details: route oral; in short: as §1
# Mus musculus [6] = test: (§3) In vivo antifungal activity against murine candidosis model after peroral administration with 2.5 mg/kg at various time intervals. (percent protection for 100% mortality with fluconazole-treated group.); format: functional; details: route oral; in short: as §1
# Candida albicans [7] = test: as §3; format: functional; details: route oral; in short: as §1
# Candida albicans [8] = test: In vivo antifungal activity against murine candidosis model after peroral administration with 0.5 mg/kg at various time intervals. (percent protection for 100% mortality with untreated group); format: functional; details: route oral; in short: as §1
# Candida albicans [9] = test: In vivo antifungal activity against murine candidosis model after peroral administration with 0.5 mg/kg at various time intervals. (percent protection for 100% mortality with fluconazole-treated group.); format: functional; details: route oral; in short: as §1
# Candida albicans [10] = test: The compound was tested in vitro for antifungal activity against Candida albicans.; format: functional; in short: as §2
# [11] = Half-life in rats after iv administration; format: ADME, organism-based; details: rat, in vivo
# Rattus norvegicus [12] = test: In vivo activity against disseminated aspergillosis (liver) in immunocompromized rat model at a dose of 1 mg/kg, bid, po; format: functional
# In short: (§4)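 Male Sprague–Dawley rats, 10 per group, were immunosuppressed with dexamethasone 21-acetate 1 mg/kg/day po from 4 days before iv infection. Oral dosing in 1% Tween 80 + 0.2% CMC was given 1 and 8 h post-infection, then bid for 6 more days. Vehicle controls were dosed po bid. On day 7, liver homogenate was plated on Sabouraud agar (37 °C, 7 days) and log cfu/g recorded.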
# Mus musculus [13] = test: The compound was tested in vivo for anti-candida activity in mice model 1(dose: 0.5 mg/kg, untreated group).; format: functional
# Oryctolagus cuniculus [14] = test: In vivo antifungal activity against systemic candidosis in rabbit kidney at a dose of 0.5 mg/kg, qd, po.; format: functional
# In short: (§5)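 Male New Zealand rabbits, 10 per group, were infected iv with C. albicans at 1.2×10^7 cfu/kg. Oral dosing in 1% Tween 80 + 0.2% CMC began 4 h post-infection and continued qd for 6 more days; controls received vehicle. On day 7, kidney and lung homogenates in saline (1 mL/g) were plated on Sabouraud agar (37 °C, 7 days); read-out was log cfu/g wet tissue.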
# Oryctolagus cuniculus [15] = test: In vivo antifungal activity against systemic candidosis in rabbit kidney at a dose of 2.5 mg/kg, qd, po.; format: functional; in short: as §5
# Mus musculus [16] = test: The compound was tested in vivo for anti-candida activity in mice model 1 (dose :0.5 mg/kg,fluconazole-treated group); format: functional
# Candida albicans [17] = test: In vivo antifungal activity against murine candidosis model after peroral administration with 1 mg/kg at various time intervals. (percent protection for 100% mortality with untreated group); format: functional; details: route oral; in short: as §1
# Mus musculus [18] = test: The compound was tested in vivo for anti-candida activity in mice model 2(dose: 5 mg/kg, untreated group).; format: functional
# Oryctolagus cuniculus [19] = test: In vivo antifungal activity against systemic candidosis in rabbit lung at a dose of 0.5 mg/kg, qd, po.; format: functional; in short: as §5
# Oryctolagus cuniculus [20] = test: In vivo antifungal activity against systemic candidosis in rabbit lung at a dose of 12.5 mg/kg, qd, po.; format: functional
# In short: (§6)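 Groups of 10 male New Zealand rabbits were infected iv with C. albicans (1.2×10^7 cfu/kg). Drug was given orally as a suspension in 1% Tween 80 + 0.2% carboxymethylcellulose 4 h post-infection, then qd for 6 more days; controls got vehicle. On day 7, kidney or lung was homogenized in saline and plated on Sabouraud agar (37 °C, 7 days). Read-out was log cfu/g wet tissue.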
# Oryctolagus cuniculus [21] = test: In vivo antifungal activity against systemic candidosis in rabbit kidney at a dose of 12.5 mg/kg, qd, po.; format: functional; in short: as §6
# Candida albicans [22] = test: In vivo antifungal activity against murine candidosis model after peroral administration with 1 mg/kg at various time intervals. (percent protection for 100% mortality with fluconazole-treated group.); format: functional; details: route oral; in short: as §1
# Rattus norvegicus [23] = test: In vivo activity against disseminated aspergillosis (liver) in immunocompromized rat model at a dose of 5 mg/kg, bid, po; format: functional; in short: as §4
# Mus musculus [24] = test: The compound was tested in vivo for anti-candida activity in mice model 2(dose :5 mg/kg,fluconazole-treated group); format: functional
# Oryctolagus cuniculus [25] = test: In vivo antifungal activity against systemic candidosis in rabbit lung at a dose of 2.5 mg/kg, qd, po.; format: functional; in short: as §5
# Rattus norvegicus [26] = test: In vivo activity against disseminated aspergillosis (liver) in immunocompromized rat model at a dose of 50 mg/kg, bid, po; format: functional; in short: as §4
# Rattus norvegicus [27] = test: In vivo activity against disseminated aspergillosis (liver) in immunocompromized rat model at a dose of 25 mg/kg, bid, po; format: functional; in short: as §4
# Rattus norvegicus [28] = test: In vivo activity against disseminated aspergillosis (liver) in immunocompromized rat model at a dose of 2 mg/kg, bid, po; format: functional
# Candida albicans [29] = test: Tested in vivo for anti-candida activity in mice model 1 (dose: 0.5 mg/kg, untreated group).; format: functional
# Mus musculus [30] = test: The compound was tested in vivo for anti-candida activity in mice model 2(dose :1 mg/kg,fluconazole-treated group); format: functional
# Candida albicans [31] = test: Tested in vivo for anti-candida activity in mice model 1 (dose:0.5 mg/kg, fluconazole-treated group); format: functional
# Mus musculus [32] = test: The compound was tested in vivo for anti-candida activity in mice model 2(dose: 1 mg/kg, untreated group).; format: functional
# Mus musculus [33] = test: The compound was tested in vivo for anti-candida activity in mice model 1(dose: 1 mg/kg, untreated group).; format: functional
# Mus musculus [34] = test: The compound was tested in vivo for anti-candida activity in mice model 1(dose: 1 mg/kg,fluconazole-treated group); format: functional
smiles,measurement,setting,value
C[C@@H](n1cnc2cc(Cl)ccc2c1=O)[C@@](O)(Cn1cncn1)c1ccc(F)cc1F,Protection,Mus musculus [1],0%
same,Protection,Mus musculus [2],0%
same,MIC,[3]; read-out: MIC,> 80 µg/mL
same,MIC,[4]; read-out: MIC,> 80 µg/mL
C[C@@H](n1cnc2ncccc2c1=O)[C@](O)(Cn1cncn1)c1ccc(F)cc1F,Protection,Mus musculus [5],0%
same,MIC,[3]; read-out: MIC,> 80 µg/mL
same,MIC,[4]; read-out: MIC,43 µg/mL
same,Protection,Mus musculus [6],0%
C[C@@H](n1cnc2cc(Cl)ccc2c1=O)[C@](O)(Cn1cncn1)c1ccc(Cl)cc1Cl,Protection,Mus musculus [5],80%
same,MIC,[3]; read-out: MIC,1.6 µg/mL
same,MIC,[4]; read-out: MIC,0.2 µg/mL
same,Protection,Candida albicans [7],0%
C[C@@H](n1cnc2cc(I)ccc2c1=O)[C@](O)(Cn1cncn1)c1ccc(F)cc1F,Protection,Candida albicans [8],100%
same,Protection,Candida albicans [9],0%
same,MIC,[3]; read-out: MIC,0.9 µg/mL
same,MIC,[4]; read-out: MIC,0.3 µg/mL
same,MIC,Candida albicans [10],< 0.03 µg/mL
same,half-life,[11],> 48 h
C[C@H](n1cnc2cc(Cl)ccc2c1=O)[C@](O)(Cn1cncn1)c1ccc(F)cc1F,Protection,Mus musculus [1],0%
same,Protection,Mus musculus [2],0%
same,MIC,[3]; read-out: MIC,65 µg/mL
same,MIC,[4]; read-out: MIC,7.4 µg/mL
C[C@@H](n1cnc2cc(Cl)ccc2c1=O)[C@](O)(Cn1cncn1)c1ccc(F)cc1F (stereo in doubt; 20) [ALBACONAZOLE],Log cfu/g,Rattus norvegicus [12],1.59
same,Protection,Mus musculus [13],0%
same,Protection,Candida albicans [8],0%
same,Log cfu/g,Oryctolagus cuniculus [14],0.68
same,Log cfu/g,Oryctolagus cuniculus [15],0.3
same,Protection,Mus musculus [16],0%
same,Protection,Candida albicans [17],0%
same,Protection,Mus musculus [18],90%
same,Log cfu/g,Oryctolagus cuniculus [19],0.39
same,Log cfu/g,Oryctolagus cuniculus [20],0
same,MIC,[3],0.7 µg/mL
same,Log cfu/g,Oryctolagus cuniculus [21],0.35
same,Protection,Candida albicans [22],0%
same,MIC,[4],0.3 µg/mL
same,Log cfu/g,Rattus norvegicus [23],1.22
same,Protection,Mus musculus [24],0%
same,Log cfu/g,Oryctolagus cuniculus [25],0.12
same,MIC,Candida albicans [10],< 0.03 µg/mL
same,Log cfu/g,Rattus norvegicus [26],0
same,Log cfu/g,Rattus norvegicus [27],0.48
same,half-life,[11],2.9 h
C[C@@H]1[C@H](O)[C@@H](C)/C=C/C=C/C=C/C=C/C=C/C=C/C=C/[C@H](O[C@@H]2O[C@H](C)[C@@H](O)[C@H](N)[C@@H]2O)C[C@@H]2O[C@](O)(C[C@@H](O)C[C@@H](O)[C@H](O)CC[C@@H](O)C[C@@H](O)CC(=O)O[C@H]1C)C[C@H](O)[C@H]2C(=O)O [AMPHOTERICIN B],Log cfu/g,Rattus norvegicus [28],0.1
OC(Cn1cncn1)(Cn1cncn1)c1ccc(F)cc1F [FLUCONAZOLE],Protection,Candida albicans [29],100%
same,Log cfu/g,Oryctolagus cuniculus [20],1.44
same,MIC,[3]; read-out: MIC,> 80 µg/mL
same,Log cfu/g,Oryctolagus cuniculus [21],1.29
same,MIC,[4]; read-out: MIC,30 µg/mL
C[C@H]([C@](O)(Cn1cncn1)c1ccc(F)cc1F)S(C)(=O)=O [GENACONAZOLE],Protection,Candida albicans [29],100%
same,MIC,[3]; read-out: MIC,25 µg/mL
same,MIC,[4]; read-out: MIC,8.7 µg/mL
same,Protection,Mus musculus [30],20%
same,Protection,Candida albicans [31],100%
same,Protection,Mus musculus [32],100%
CCC(C)n1ncn(-c2ccc(N3CCN(c4ccc(OC[C@@H]5CO[C@@](Cn6cncn6)(c6ccc(Cl)cc6Cl)O5)cc4)CC3)cc2)c1=O (stereo partly specified) [ITRACONAZOLE],Protection,Candida albicans [29],0%
same,MIC,[3]; read-out: MIC,63 µg/mL
same,MIC,[4]; read-out: MIC,5.2 µg/mL
same,Protection,Candida albicans [31],0%
C[C@@H](c1nc(-c2ccc(C#N)cc2)cs1)[C@](O)(Cn1cncn1)c1ccc(F)cc1F [RAVUCONAZOLE],Protection,Candida albicans [29],50%
same,MIC,[3]; read-out: MIC,0.8 µg/mL
same,MIC,[4]; read-out: MIC,0.3 µg/mL
same,Protection,Mus musculus [30],0%
same,Protection,Candida albicans [31],0%
same,Protection,Mus musculus [32],20%
C[C@@H](c1ncncc1F)[C@](O)(Cn1cncn1)c1ccc(F)cc1F [VORICONAZOLE],Protection,Candida albicans [29],0%
same,MIC,[3]; read-out: MIC,0.5 µg/mL
same,MIC,[4]; read-out: MIC,0.6 µg/mL
same,Protection,Candida albicans [31],0%
same,Protection,Mus musculus [33],20%
same,Protection,Mus musculus [34],0%

# From ChEMBL document CHEMBL1131232, “New azole antifungals. 3. Synthesis and antifungal activity of 3-substituted-4(3H)-quinazolinones” (J Med Chem, 1998)
